Active and inactive are the calls of the source. The calls are words filed in the database; no cut-off is given here.
Legend:
[1] = Induction of singlet oxygen generation assessed as singlet oxygen quantum yield by measuring DPBF chemical oxidation in DMF solution incubated up to 4 mins at 5 mW/cm2 laser irradiation by UV-Vis spectrophotometry; assay type: functional
[2] = Dark toxicity in human ECA109 cells assessed as decrease in cell viability after 24 hrs by MTT assay; assay type: cell-based, ECa-109
[3] = test system: ECa-109 cell line; assay: Phototoxicity against human ECA109 cells assessed as decrease in cell viability after 24 hrs at 16 J/cm2 irradiation by MTT assay; assay type: functional, cell-based; details: ECa-109, light or radiation study
Outline: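 Eca-109 cells (5×10^4/well, attached for 24 h) took up compound (0–16 μM) for 24 h. They were washed with PBS and irradiated with Nd:YAG laser at 16 J/cm²: 635 nm for porphins, 650 nm for chlorins, 730 nm for bacteriochlorins. MTT viability was read 24 h later, and IC50 was derived.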

[4] = Dark toxicity in human ECA109 cells assessed as cell survival at 20 uM after 24 hrs by MTT assay relative to control; assay type: cell-based, ECa-109; details: read-out: Survival
Outline: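 Eca-109 human esophageal carcinoma cells in RPMI-1640 with 10% FBS, trypsinised and seeded at 5×10^4 cells per well, attached for 24 h. Photosensitiser in medium (0 to 60 μM) was taken up for 24 h and the cells were not irradiated. Viability was read by MTT colorimetric assay 24 h after treatment.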

[5] = test system: ECa-109 cell line; assay: Antitumor activity against human ECA109 cells xenografted in BALB/c nude mouse assessed as tumor size at 5 mg/kg, iv treated for 24 hrs before 120 J/cm2 laser light irradiation for 5 mins and measured every other day up to 14 days (reference value: 785 +/- 37 mm3); assay type: functional
Outline: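 Eca-109 s.c. xenografts (5×10^6 cells, right forelimb) were grown in female BALB/c nude mice to ~100 mm³. Compound 5 mg/kg in 0.2 mL went i.v. into the tail vein. At 24 h, restrained unanaesthetised mice got 730 nm laser at 120 J/cm² to the tumour. Controls received no PS or light; 6 mice/group. Volume LW²/2 was taken every two days for 14 days.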

[6] = Induction of singlet oxygen generation assessed as singlet oxygen quantum yield by measuring DPBF chemical oxidation in DMF solution incubated up to 5 mins at 5 mW/cm2 laser irradiation by UV-Vis spectrophotometry; assay type: functional
[7] = Drug uptake in mitochondria of human ECA109 cells at 10 uM after 4 hrs by Mito Tracker green dye-based confocal fluorescence microscopic method; assay type: ADME; details: eca-109, 4 h
Outline: (§1)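 Eca-109 cells were plated on poly-L-lysine-coated coverslips at 1×10^5 cells/mL. After 24 h, they took up 10 μM compound in the dark for 4 h at 37 °C. They were stained with Mito-tracker Green or Lyso-Blue for 20 min at 37 °C, rinsed, and fixed in 4% paraformaldehyde at 4 °C for 30 min. Confocal imaging used sequential scans, exciting at 490 nm (Mito), 373 nm (Lyso, PS).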

[8] = Drug uptake in lysosomes of human ECA109 cells at 10 uM after 4 hrs by Lyso Blue dye-based confocal fluorescence microscopic method; assay type: ADME, subcellular, Lysosome; details: eca-109, 4 h; outline: as §1
[9] = test system: ECa-109 cell line; assay: Antitumor activity against human ECA109 cells xenografted in BALB/c nude mouse assessed as tumor size at 5 mg/kg, iv measured every other day up to 14 days; assay type: functional, organism-based
Outline: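 Four-week-old female BALB/c nude mice were given 5×10^6 Eca-109 cells s.c. in PBS into the right forelimb. At about 100 mm³ (~14 days), the compound was given at 5 mg/kg in 0.2 mL via the lateral tail vein, with no irradiation; 6 mice/group. Orthogonal L and W were measured every two days for 14 days, and V = LW²/2.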

[10] = Induction of singlet oxygen generation assessed as singlet oxygen quantum yield by measuring DPBF chemical oxidation in DMF solution incubated up to 8 mins at 5 mW/cm2 laser irradiation by UV-Vis spectrophotometry; assay type: functional

Compound: COc1ccc(-c2c3nc(cc4ccc([nH]4)c(-c4ccc(OC)c(OCCCC(=O)O)c4)c4nc(cc5ccc2[nH]5)CC4)CC3)cc1OCCCC(=O)O
- Activity [1]: 48.6 ×10⁻² k/min
- IC50 at 24 h [2]: > 300 µM
- IC50 [3]: 2.47 µM
- viability at 24 h, 20 µM [4]: 80%

Compound: O=C(O)CCCOc1cccc(-c2c3nc(cc4ccc([nH]4)c(-c4cccc(OCCCC(=O)O)c4)c4nc(cc5ccc2[nH]5)CC4)CC3)c1
- Activity [5]: 126 mm3
- Activity [6]: 69.1 ×10⁻² k/min
- IC50 at 24 h [2]: > 500 µM
- IC50 [3]: 2.43 µM
- viability at 24 h, 20 µM [4]: 80%
- Drug uptake [7]: Active
- Drug uptake [8]: Active
- Activity [9]: inactive

Compound: O=C(O)COc1cccc(-c2c3nc(cc4ccc([nH]4)c(-c4cccc(OCC(=O)O)c4)c4nc(cc5ccc2[nH]5)CC4)CC3)c1
- DPBF oxidation rate constant [10]: 30.9 ×10⁻² k/min
- IC50 at 24 h [2]: 162 µM
- IC50 [3]: 2.62 µM
- viability at 24 h, 20 µM [4]: 80%

Compound: COc1ccc(-c2c3nc(cc4ccc([nH]4)c(-c4ccc(OC)c(OCCCC(=O)O)c4)c4nc(cc5ccc2[nH]5)CC4)C=C3)cc1OCCCC(=O)O
- DPBF oxidation rate constant [10]: 19.8 ×10⁻² k/min
- IC50 at 24 h [2]: > 300 µM
- IC50 [3]: 2.83 µM
- viability at 24 h, 20 µM [4]: 80%

Compound: O=C(O)COc1cccc(-c2c3nc(cc4ccc([nH]4)c(-c4cccc(OCC(=O)O)c4)c4nc(cc5ccc2[nH]5)C=C4)C=C3)c1
- DPBF oxidation rate constant [10]: 0.829 ×10⁻² k/min
- IC50 at 24 h [2]: 74.6 µM
- IC50 [3]: 9.41 µM
- viability at 24 h, 20 µM [4]: 80%

Compound: O=C(O)CCCOc1cccc(-c2c3nc(cc4ccc([nH]4)c(-c4cccc(OCCCC(=O)O)c4)c4nc(cc5ccc2[nH]5)CC4)C=C3)c1
- DPBF oxidation rate constant [10]: 24.9 ×10⁻² k/min
- IC50 at 24 h [2]: > 300 µM
- IC50 [3]: 2.65 µM
- viability at 24 h, 20 µM [4]: 80%

Compound: O=C(O)CCCOc1cccc(-c2c3nc(cc4ccc([nH]4)c(-c4cccc(OCCCC(=O)O)c4)c4nc(cc5ccc2[nH]5)C=C4)C=C3)c1
- DPBF oxidation rate constant [10]: 1.93 ×10⁻² k/min
- IC50 at 24 h [2]: 271 µM
- IC50 [3]: 8.19 µM
- viability at 24 h, 20 µM [4]: 80%

Compound: COc1ccc(-c2c3nc(cc4ccc([nH]4)c(-c4ccc(OC)c(OCC(=O)O)c4)c4nc(cc5ccc2[nH]5)C=C4)C=C3)cc1OCC(=O)O
- DPBF oxidation rate constant [10]: 2.41 ×10⁻² k/min
- IC50 at 24 h [2]: 158 µM
- IC50 [3]: 12.5 µM
- viability at 24 h, 20 µM [4]: 80%

Compound: COc1ccc(-c2c3nc(cc4ccc([nH]4)c(-c4ccc(OC)c(OCC(=O)O)c4)c4nc(cc5ccc2[nH]5)CC4)CC3)cc1OCC(=O)O
- DPBF oxidation rate constant [10]: 38.7 ×10⁻² k/min
- IC50 at 24 h [2]: 187 µM
- IC50 [3]: 3.09 µM
- viability at 24 h, 20 µM [4]: 80%

Compound: COc1ccc(-c2c3nc(cc4ccc([nH]4)c(-c4ccc(OC)c(OCC(=O)O)c4)c4nc(cc5ccc2[nH]5)CC4)C=C3)cc1OCC(=O)O
- DPBF oxidation rate constant [10]: 14.2 ×10⁻² k/min
- IC50 at 24 h [2]: 111 µM
- IC50 [3]: 3.14 µM
- viability at 24 h, 20 µM [4]: 80%

Compound: COc1ccc(-c2c3nc(cc4ccc([nH]4)c(-c4ccc(OC)c(OCCCC(=O)O)c4)c4nc(cc5ccc2[nH]5)C=C4)C=C3)cc1OCCCC(=O)O
- DPBF oxidation rate constant [10]: 1.68 ×10⁻² k/min
- IC50 at 24 h [2]: 183 µM
- IC50 [3]: 10.1 µM
- viability at 24 h, 20 µM [4]: 80%

Compound: O=C(O)COc1cccc(-c2c3nc(cc4ccc([nH]4)c(-c4cccc(OCC(=O)O)c4)c4nc(cc5ccc2[nH]5)CC4)C=C3)c1
- Activity [6]: 4.06 ×10⁻² k/min
- IC50 at 24 h [2]: 91.8 µM
- IC50 [3]: 3.31 µM
- viability at 24 h, 20 µM [4]: 80%

Source: ChEMBL document CHEMBL4382209, “Comparison between porphin, chlorin and bacteriochlorin derivatives for photodynamic therapy: Synthesis, photophysical properties, and biological activity” (Eur J Med Chem, 2018)
